The values that follow come from ChEMBL document CHEMBL1139758, “Second generation of alpha-tocopherol analogs-nitric oxide donors: Synthesis, physicochemical, and biological characterization” (Bioorg Med Chem, 2007).

A value given as a limit tells only on which side of the number the result lay.

The test system of test [1] is Aorta. The experiment in a line: Vasodilation of noradrenaline-induced contraction of Wistar Kyoto rat thoracic aorta at 20 uM. The class given is functional. In short, it runs like this:
(§1)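 Thoracic aorta rings (4 mm) from heparinized, pentobarbital-anaesthetized (40 mg/kg ip) Wistar Kyoto rats (250–300 g). Compounds added in DMSO to the organ bath once contraction reached a plateau; α-tocopherol, Trolox and vehicle served as controls. Where used, ODQ (1 µM) was added at least 10 min before the compound.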

Test [2] concerns Aorta. The experiment in a line: Vasodilation of noradrenaline-induced contraction of Wistar Kyoto rat thoracic aorta at 10 uM. Type of test: functional. Put shortly:
as §1

Another test relates to J774. The experiment in a line: Cytotoxicity against mouse J774 cells by MTT assay. Type of test: cell-based. In short, it runs like this: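 J774.1 macrophages, kept in DMEM with 10% heat-inactivated FCS, seeded 1 × 10^5/well in RPMI with fetal serum and left to attach 48 h (37 °C, 5% CO2). Compounds at 1–500 µM for 24 h. Viability by MTT reduction (0.2 mg/mL, 3 h, 37 °C), formazan in DMSO, A560.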
For orientation: Formazan colour is commonly taken as a measure of viable cells.

In a further test the test system is THP-1. The experiment in a line: Cytotoxicity against human THP1 cells by MTT assay. Type of test: functional, cell-based. In short, it runs like this: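 Phorbol ester (100 ng/mL)-differentiated THP-1 cells, seeded 1 × 10^5/well in RPMI with fetal serum, attached 48 h at 37 °C in 5% CO2, then exposed 24 h to compounds at 1–500 µM. MTT added to 0.2 mg/mL for 3 h at 37 °C, formazan dissolved in DMSO, A560 read. IC50 is the concentration halving control absorbance; mean of at least three determinations.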

As for `CC(=O)Oc1c(C)c(C)c2c(c1C)CCC(C)(C(=O)O)O2` (stereo not given), in the test on Aorta [1], the Activity is 0%.

With `Cc1c(C)c2c(c(C)c1OCc1c(S(=O)(=O)c3ccccc3)no[n+]1[O-])CCC(C)(CCCC(C)CCCC(C)CCCC(C)C)O2` (stereo not given), the Activity in the test with Aorta [2] worked out at 15%.

Usually IC50 stands for the midpoint of a concentration-inhibition curve. For `Cc1c(C)c2c(c(C)c1O)CC[C@@](C)(CCC[C@H](C)CCC[C@H](C)CCCC(C)C)O2` [ALPHA-TOCOPHEROL], the IC50 with J774 and in the test on THP-1 was more than 500 µM throughout.

The compound `CC(=O)Oc1c(C)c(C)c2c(c1C)CCC(C)(CCCC(C)CCCC(C)CCCC(C)C)O2` (stereo not drawn) [alpha-TOCHOPHERYL ACETATE] came in with an Activity with Aorta [1] of 0%.
